According to ChEMBL document CHEMBL4610044, “Synthesis and biological evaluation of novel indole-pyrazoline hybrid derivatives as potential topoisomerase 1 inhibitors” (Bioorg Med Chem Lett, 2020):
Calls of active or inactive are those of the source. The rule behind the calls is not given here.

Columns and labels:
[1] = tested on: Supercoiled DNA; assay: Binding affinity to supercoiled DNA (unknnown origin) at 50 uM by SPR assay; assay type: nucleic-acid assay
[2] = molecular target: T1, DNA topoisomerase 1 (Homo sapiens) (UniProt P11387); assay: Poison activity at Top1 (unknown origin) assessed as decrease in relaxed supercoiled DNA at 25 uM by […] based agarose gel electrophoresis relative to control; parameters: scale not given: the % may be the effect or the level left
T1 sequence (whole entry): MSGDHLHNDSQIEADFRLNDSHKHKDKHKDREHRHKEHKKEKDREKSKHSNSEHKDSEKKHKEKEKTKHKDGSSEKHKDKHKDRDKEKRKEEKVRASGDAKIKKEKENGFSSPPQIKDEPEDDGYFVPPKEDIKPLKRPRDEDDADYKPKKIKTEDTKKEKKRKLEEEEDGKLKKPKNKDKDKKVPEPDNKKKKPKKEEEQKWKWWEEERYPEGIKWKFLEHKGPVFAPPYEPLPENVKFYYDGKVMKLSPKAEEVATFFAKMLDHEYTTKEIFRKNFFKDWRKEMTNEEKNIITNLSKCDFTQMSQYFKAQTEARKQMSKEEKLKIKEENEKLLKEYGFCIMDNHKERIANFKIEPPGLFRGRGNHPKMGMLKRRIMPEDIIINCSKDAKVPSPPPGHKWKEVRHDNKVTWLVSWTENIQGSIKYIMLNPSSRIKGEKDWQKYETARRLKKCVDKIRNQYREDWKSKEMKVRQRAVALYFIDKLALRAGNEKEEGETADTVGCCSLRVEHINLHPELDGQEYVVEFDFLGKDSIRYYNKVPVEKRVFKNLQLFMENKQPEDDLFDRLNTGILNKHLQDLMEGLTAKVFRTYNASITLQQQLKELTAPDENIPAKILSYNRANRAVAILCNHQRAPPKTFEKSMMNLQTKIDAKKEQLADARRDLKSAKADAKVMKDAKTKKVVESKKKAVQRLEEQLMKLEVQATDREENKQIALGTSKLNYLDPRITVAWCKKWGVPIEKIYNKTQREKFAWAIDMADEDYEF

[3] = molecular target: T1, DNA topoisomerase 1 (Homo sapiens); assay: Poison activity at Top1 (unknown origin) assessed as increase in supercoiled DNA at 125 uM by ethidium bromide staining based agarose gel electrophoresis relative to control
[4] = molecular target: T1, DNA topoisomerase 1 (Homo sapiens); assay: Poison activity at Top1 (unknown origin) assessed as decrease in relaxed supercoiled DNA at 300 uM
How it was run: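 The screen used a Top1-mediated relaxation assay, with compounds at 300 µM and camptothecin as positive control. Supercoiled and relaxed/Top1-bound DNA were resolved as separate bands on agarose gel.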

[5] = molecular target: Supercoiled DNA; assay: Binding affinity to supercoiled DNA (unknown origin) by SPR assay; assay type: nucleic-acid assay
[6] = tested on: DNA; assay: Binding affinity at Escherichia coli pBR322 DNA assessed as unwinding of supercoiled DNA incubated for 30 mins in presence of topoisomerase 1 by agarose gel based electrophoresis; assay type: nucleic-acid assay
[7] = molecular target: T1, DNA topoisomerase 1 (Homo sapiens); assay: Poison activity at Top1 (unknown origin) assessed as increase in supercoiled DNA at 25 uM by […] relative to control
[8] = molecular target: T1, DNA topoisomerase 1 (Homo sapiens); assay: Poison activity at Top1 (unknown origin) assessed as increase in supercoiled DNA by ethidium bromide staining based agarose gel electrophoresis
How it was run: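 In a semi-quantitative Top1 relaxation assay, compound was tested at several concentrations, including 25 and 125 µM, and camptothecin at 1, 5, 25 and 125 µM. Supercoiled DNA was quantified from gel bands as a percentage of total DNA.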

In the case of `O=S(=O)(c1ccccc1)n1cc(C2=NN(c3ccccc3)C(c3ccccc3)C2)c2ccccc21` (stereo not drawn), the Activity [1] is reported as “inactive” and the Activity [2] is reported as 40 to 79%.

With `CC[C@@]1(O)C(=O)OCc2c1cc1n(c2=O)Cc2cc3ccccc3nc2-1` the Activity [3] was 48%.

In the case of `COc1cc(C2CC(c3cn(S(=O)(=O)c4ccccc4)c4ccccc34)=NN2c2ccccc2)cc(OC)c1OC` (stereo not drawn), the Activity [1] is reported as “inactive” and the Activity [2] is reported as 40 to 79%.

For `COc1cc(C2CC(c3cn(S(=O)(=O)c4ccc(C)cc4)c4ccccc34)=NN2c2ccccc2)cc(OC)c1OC` (stereo not drawn), the Activity [1] was “inactive” and the Activity [2] was 40 to 79%.

With `O=[N+]([O-])c1cccc(C2CC(c3cn(S(=O)(=O)c4ccccc4)c4ccccc34)=NN2c2ccccc2)c1` (stereo not drawn) the Activity [1] was “inactive” and the Activity [2] was under 40%.

For `O=S(=O)(c1cccc2ccccc12)n1cc(C2=NN(c3ccccc3)C(c3ccccc3Br)C2)c2ccccc21` (stereo not drawn), the Activity [1] was “inactive” and the Activity [2] was under 40%.

`Cc1ccc(S(=O)(=O)n2cc(C3=NN(c4ccccc4)C(c4cccc5ccccc45)C3)c3ccccc32)cc1` (stereo not drawn) was tested, and the Activity [1] was “inactive” and the Activity [2] was 40 to 79%.

`Brc1ccccc1C1CC(c2c[nH]c3ccccc23)=NN1c1ccccc1` (stereo not drawn) was tested, and the Activity [1] was “inactive”, the Activity [2] was under 40% and the Activity [4] was “Active”.

`Cc1ccc(S(=O)(=O)n2cc(C3=NN(c4ccccc4)C(c4ccc(C(C)C)cc4)C3)c3ccccc32)cc1` (stereo not drawn) was tested, and the Activity [1] was “inactive” and the Activity [2] was under 40%.

`Cc1ccc(S(=O)(=O)n2cc(C3=NN(c4ccccc4)C(c4ccccc4Br)C3)c3ccccc32)cc1` (stereo not drawn) was tested, and the Activity [1] was “inactive” and the Activity [2] was under 40%.

For `CC(C)c1ccc(C2CC(c3cn(S(=O)(=O)c4ccccc4)c4ccccc34)=NN2c2ccccc2)cc1` (stereo not drawn), the Activity [1] was “inactive” and the Activity [2] was 40 to 79%.

`O=S(=O)(c1ccccc1)n1cc(C2=NN(c3ccccc3)C(c3ccc(Cl)cc3)C2)c2ccccc21` (stereo not drawn) was tested, and the Activity [1] was “inactive” and the Activity [2] was under 40%.

In the case of `O=S(=O)(c1cccc2ccccc12)n1cc(C2=NN(c3ccccc3)C(c3ccc(Cl)cc3)C2)c2ccccc21` (stereo not drawn), the Activity [1] is reported as “inactive” and the Activity [2] is reported as under 40%.

In the case of `CC[n+]1c(-c2ccccc2)c2cc(N)ccc2c2ccc(N)cc21` [HOMIDIUM BROMIDE], the Kd [5] is reported as 1.2 µM and the Activity [6] is reported as “Active”.

In the case of `Cc1ccc(C2CC(c3cn(S(=O)(=O)c4ccccc4)c4ccccc34)=NN2c2ccccc2)cc1` (stereo not drawn), the Activity [1] is reported as “inactive”, the Activity [2] is reported as under 40% and the Activity [4] is reported as “Active”.

In the case of `CC(C)c1ccc(C2CC(c3cn(S(=O)(=O)c4cccc5ccccc45)c4ccccc34)=NN2c2ccccc2)cc1` (stereo not drawn), the Activity [1] is reported as “inactive” and the Activity [2] is reported as 40 to 79%.

In the case of `COc1ccc(C2CC(c3cn(S(=O)(=O)c4cccc5ccccc45)c4ccccc34)=NN2c2ccccc2)cc1` (stereo not drawn), the Activity [1] is reported as “inactive” and the Activity [2] is reported as under 40%.

With `COc1ccc(C2CC(c3cn(S(=O)(=O)c4ccccc4)c4ccccc34)=NN2c2ccccc2)cc1` (stereo not drawn) the Activity [1] was “inactive” and the Activity [2] was 40 to 79%.

For `O=S(=O)(c1ccccc1)n1cc(C2=NN(c3ccccc3)C(c3ccccc3Br)C2)c2ccccc21` (stereo not drawn), the Activity [1] was “inactive” and the Activity [2] was under 40%.

With `COc1ccc(C2CC(c3cn(S(=O)(=O)c4ccc(C)cc4)c4ccccc34)=NN2c2ccccc2)cc1` (stereo not drawn) the Activity [1] was “inactive” and the Activity [2] was under 40%.

With `O=S(=O)(c1cccc2ccccc12)n1cc(C2=NN(c3ccccc3)C(c3cccc4ccccc34)C2)c2ccccc21` (stereo not drawn) the Activity [1] was “inactive” and the Activity [2] was under 40%.

In the case of `Cc1ccc(S(=O)(=O)n2cc(C3=NN(c4ccccc4)C(c4ccccc4)C3)c3ccccc32)cc1` (stereo not drawn), the Activity [1] is reported as “inactive” and the Activity [2] is reported as 40 to 79%.

`O=S(=O)(c1ccccc1)n1cc(C2=NN(c3ccccc3)C(c3cccc4ccccc34)C2)c2ccccc21` (stereo not drawn) was tested, and the Activity [1] was “inactive”, the Activity [2] was over 80% and the Activity [3] was 74%. For the same compound, the Activity [7] was 61%, the Activity [8] was “Dose-dependent effect” and the Activity [6] was “inactive”.

For `O=S(=O)(c1cccc2ccccc12)n1cc(C2=NN(c3ccccc3)C(c3ccccc3)C2)c2ccccc21` (stereo not drawn), the Activity [1] was “inactive” and the Activity [2] was under 40%.
